High-throughput results as filed in PubChem BioAssay.
MrgX1 antag – antagonists of human MrgX1 receptor, primary screen, HEK293 cells, Fluo-4 calcium flux. Mas-related G-protein coupled receptor member X1 (Homo sapiens), Q96LB2. BAM8-22 antagonism; hits give low values. B-score at 10 µM. hit rate 1.3% among 310,000. AID 588676, 2011;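 active means calcium-response B-score plate-corrected more than 3 library SD below zero, starting fluorescence within 5 deviations, no agonist response on first addition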;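 further: peak minus trough fluorescence over baseline after final BAM8-22 challenge near maximal dose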
Target sequence (Q96LB2 whole entry, looked up): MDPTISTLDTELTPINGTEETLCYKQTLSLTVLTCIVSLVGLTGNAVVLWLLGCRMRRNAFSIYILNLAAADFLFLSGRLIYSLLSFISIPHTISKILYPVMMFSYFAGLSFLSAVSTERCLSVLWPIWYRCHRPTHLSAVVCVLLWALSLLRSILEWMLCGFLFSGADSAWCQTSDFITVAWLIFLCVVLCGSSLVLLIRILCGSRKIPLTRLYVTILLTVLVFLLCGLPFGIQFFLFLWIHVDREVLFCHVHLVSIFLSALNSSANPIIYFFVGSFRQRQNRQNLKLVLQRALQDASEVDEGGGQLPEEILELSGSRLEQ
MrgX1 agonist – agonists of human MrgX1 receptor, primary screen, HEK293 cells, Fluo-4 calcium flux | AID 588627, 2011 | hit rate 0.44% among 310,000 | Mas-related G-protein coupled receptor member X1 (Homo sapiens), Q96LB2 | B-score at 10 µM | Fluo-4 calcium fluorescence, agonist mode; hits give high values;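 active means calcium response B-score plate-corrected fluorescence ratio at least 3 library SD, with starting fluorescence B-score inside 5 SD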
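times = overnight plating, then 30 min 37 °C plus 30 min room-temperature dye loading | assay system = stable human MrgX1 HEK293 cell line | input = fifteen thousand cells per well | signal = kinetic calcium dye fluorescence, Fluo-4 NW | dosing = compound delivered in addition one of three | read-out = B-scored fluorescence response ratio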
MrgX1 allo act – positive allosteric modulators of MrgX1, primary screen, HEK293 cells, Fluo-4 calcium flux | hit rate 0.63% among 310,000 | Mas-related G-protein coupled receptor member X1 (Homo sapiens), Q96LB2 | B-score at 10 µM | FDSS; hits give high values | AID 588675, 2011;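 active means plate-corrected calcium response at least 3 library SD above typical, normal starting fluorescence, not activating the receptor alone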;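 further: compound read alongside a low EC10 to EC30 dose of BAM8-22 agonist; peak minus trough fluorescence over baseline measured at the second addition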
RGS4 block – RGS4 inhibitors, primary screen, cell-based, HEK293 M3R inducible RGS4, calcium flux; Regulator of G-protein signaling 4 (Homo sapiens), P49798; hit rate 0.45% among 310,000; B-score at 10 µM; AID 463165, 2010; Fluo-4 calcium flux; hits give high values; triggered by carbachol at its EC20;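 active means B-score, a plate-corrected calcium signal, over three deviations above library mean, with baseline fluorescence within five deviations of library mean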;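 further: RGS4 expression induced by doxycycline in cells with stable M3 receptor; B-score is computed from the integrated fluorescence ratio over baseline after carbachol; higher B-score means a larger calcium signal and so more RGS4 inhibition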
Target sequence (P49798 whole entry, looked up): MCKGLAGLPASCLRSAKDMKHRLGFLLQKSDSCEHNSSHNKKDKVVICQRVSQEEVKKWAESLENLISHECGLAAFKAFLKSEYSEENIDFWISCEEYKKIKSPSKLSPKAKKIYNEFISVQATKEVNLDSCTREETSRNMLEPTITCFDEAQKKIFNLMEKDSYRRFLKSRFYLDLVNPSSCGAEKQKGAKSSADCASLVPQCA
RGS4 pot – RGS4 potentiators or activators, primary screen, cell-based, HEK293 M3R inducible RGS4, calcium flux; carbachol calcium flux Fluo4; hits give low values; B-score at 10 µM; hit rate 0.92% among 310,000; AID 463111, 2010;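 active means B-score of the integrated calcium signal more than 4 SD below the library mean, with starting fluorescence not abnormally high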;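 further: negative B-score means reduced calcium response which marks RGS4 activation or potentiation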
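System: HEK293 FlpIn-TREx cells, stable M3R, doxycycline-inducible RGS4. Timing: overnight RGS4 induction, 30 min dye load 37 °C, 20 min compound RT. Also added: carbachol, ECmax concentration. Measured by: Fluo4 fluorescence kinetic imaging of calcium. Evaluation: integrated calcium ratio converted to B score.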
RGS4 inh valid – enhanced carbachol calcium response, M3R/RGS4 cells, RGS4 inhibitor project, cell-based, validation screen, HEK293 M3R/RGS4, calcium flux; shares compounds with RGS4 block; carbachol calcium Fluo-4 fluorescence; carbachol added at its EC20; 0 = buffer wells, 100 = carbachol control; calcium response, % at 10 µM; hit rate 65% among 1,700; AID 492999, 2010;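 active means duplicate-averaged calcium response above the buffer-only control mean plus 5 SD of those controls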;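 further: integrated fluorescence ratio F max minus min over baseline F0; higher response in RGS4-induced cells means RGS4 inhibition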
M3R Ca ctr – carbachol calcium response in non-induced M3R cells, confirmation, counter-screen for RGS4 inhibitor project, cell-based, HEK293 M3R | carbachol calcium Fluo-4; submaximal (EC20) carbachol stimulus; buffer wells 0%, carbachol control wells 100% | hit rate 20% among 1,900 | shares compounds with RGS4 block | activity (percent), % at 10 µM; call rule not given here;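 further: RGS4 induction absent so cells express M3R without RGS4; higher means more calcium signal and flags a non-specific hit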
RGS4 inh ctr2 – signal in non-induced cells without carbachol, RGS4 inhibitor counter-screen; hit rate 22% among 1,900; HEK293 M3R/RGS4 non-induced, Fluo-4 calcium, no carbachol; normalised: buffer wells 0%, carbachol wells 100%; calcium response (agonist-mode artifact), % at 10 µM; AID 493001; shares compounds with RGS4 block;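 active means duplicate-averaged calcium rise in uninduced cells above buffer wells' mean plus 5 SD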
Active calls of the source: *; i = inactive; x = not tested or not shown. Compounds with a hit are over-represented: about 3.5% of the library has one in this group of screens.

SMILES | MrgX1 antag | MrgX1 agonist | MrgX1 allo act | RGS4 block | RGS4 pot | RGS4 inh valid | M3R Ca ctr | RGS4 inh ctr2
CCOC(=O)N1CCc2c(sc3c2C(=O)NC(c2ccccc2)N3)C1 (stereo unspecified) | i | i | i | i | i | x | x | x
CC(=O)Oc1ccc2ccccc2c1C(NC(=O)Cc1ccccc1)c1ccc(Cl)cc1 (stereo unspecified) | -5.9* | i | i | i | i | x | i | i
CCOC(=O)[C@@H]1[C@H]2COc3ccccc3[C@@H]2N2C(=O)N(c3cccc(F)c3)C(=O)[C@]12C | i | i | i | i | i | i | i | i
O=C(COC(=O)Cc1ccccc1F)Nc1ccc(F)cc1F | i | i | i | i | i | x | x | x
COc1ccc(/C=N/n2c(COc3ccccc3)n[nH]c2=S)cc1OC | i | i | i | i | i | x | x | x
Cc1ccc(NC(=O)C(C)Sc2nnc(C)n2CC2CCCO2)cc1 (stereo unspecified) | x | x | x | 4.7* | i | 5.0%* | i | i
OC[C@H]1O[C@@H](n2cnc3c(NC4CCCC4)ncnc32)[C@H](O)[C@@H]1O | i | i | i | i | i | x | x | x
Cc1ccc(NC(=O)C2=C(c3ccccc3)S(=O)(=O)CCS2(=O)=O)cc1 | i | i | i | 15* | i | 28%* | i | 16%*
CCC(=O)OCCNc1cc(Sc2nccn2C)c2nonc2c1[N+](=O)[O-] | i | i | i | i | i | x | i | i
CCOC(=O)c1c(C)oc2c1cc(NS(=O)(=O)c1ccc(C(=O)O)cc1)c1ccccc12 | i | i | i | i | i | x | i | i
CCn1c(=O)cc(C(=O)OC)sc1=Nc1ccc(F)c(F)c1 | i | i | i | 13* | i | 56%* | 80%* | i
CCOc1cc(CNc2ccc(N3CCCC3)cc2)cc(Cl)c1OC | i | i | i | 5.1* | i | 14%* | i | i
O=c1c2ccccc2nc(N/N=C/c2c(O)ccc3ccccc23)n1O | i | i | i | 8.4* | i | 40%* | 44%* | i
Cc1ccc(S(=O)(=O)/N=C2/NC(=O)/C(=C/c3ccccc3)S2)cc1 | i | i | i | i | i | i | i | i
C=CCn1c(SCCOc2ccccc2)nnc1C(C)NC(=O)c1ccccc1 (stereo unspecified) | i | i | i | i | i | x | x | x
O=C(O)CN1C(=O)/C(=C/c2cccc(Cl)c2)Oc2ccccc21 | i | i | i | i | i | x | x | x
COC(=O)C(Cc1ccccc1)N1CCS(=O)(=O)CC1 (stereo unspecified) | i | i | i | i | i | x | x | x
Cc1cccc(N2C(=O)/C(=C/c3cccnc3)SC2=S)c1 | i | i | i | 4.9* | i | 19%* | 42%* | i
CCOC(=O)C1CCCN(Cc2cc(=O)oc3cc(C)ccc23)C1 (stereo unspecified) | i | i | i | i | i | i | i | 10%*
CC(=O)N1CCc2cc(S(=O)(=O)NC(C(=O)NC(C)c3ccccc3)C(C)C)ccc21 (stereo unspecified) | i | i | i | i | i | i | i | i
Cc1ccc(N=Cc2ccc(O)cc2O)cc1F | i | i | i | 10* | i | 14%* | i | 13%*
